The subject of experiment [1] is P388/ADR. The experiment in a line: In vitro relative vinblastin uptake into P388/ADR (murine leukemia/multidrug resistant) cells following 10 uM treatment. It is filed as functional, Mus musculus. Summed up:
(§1)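 10^6 P388/S or P388/ADR cells in 1 mL of 20 mM Hepes-buffered medium, pH 7.4. They are incubated with 4.6 kBq [3H]vinblastine with or without 10 μM compound (DMSO final 1%) at 37 °C for 30 min. Cells are then chilled, pelleted at 2 °C and washed twice in cold PBS. They are solubilized in NaOH and counted. The value is uptake relative to untreated cells.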

In experiment [2] the test system is P388/S. The experiment in a line: In vitro relative vinblastin uptake into P388/s (murine leukemia) cells following 10 uM treatment. It is filed as functional, Mus musculus. Summed up: as §1
Experiment [3] deals with Mus musculus. The experiment in a line: In vivo evaluation for the inhibitory activity against drug sensitive P388 cells (P388/S) cells bearing mice at dose 0.2 mg/kg. It is filed as functional. Summed up:
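Mice were implanted with 1 × 10^6 P388/S cells on day 0 and given VBL by i.p. injection on days 1-4 and 6-8. Survival days (average ± SD) and ILS (%) were compared with the untreated group, with P < 0.05 by Student's t-test or Welch-corrected two-sample test.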

Experiment [4] deals with Mus musculus. Put plainly: Evaluation of Survival of mice upon intraperitoneal injection of VBL at a concentration of 0.2 mg/kg. It is filed as functional. To be noted: ip. An outline of the steps:
(§2)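 Female CD2F1 mice, 5 per group, were inoculated i.p. with 1.0 × 10^6 P388/ADR cells on day 0. VBL was given by i.p. injection and/or the test agent orally on days 1-4 and 6-8. Read-out was survival days (average ± SD) and ILS (%) against the untreated group, with P < 0.05 by Student's t-test or a two-sample test with Welch's correction.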

Experiment [5] has as its system Mus musculus. The experiment in a line: Evaluation of ILS percentage of mice upon intraperitoneal injection of VBL at a concentration of 0.2 mg/kg. It is filed as functional. To be noted: ip. An outline of the steps: as §2
Experiment [6] concerns Mus musculus. Put plainly: In vivo evaluation for the inhibitory activity against drug sensitive P388 cells (P388/S) cells bearing mice at a concentration of 0.2 mg/kg.
The test system of experiment [7] is P388/S. Put plainly: Evaluation of inhibitory activity against drug sensitive P388 cells (P388/S) cells. It is filed as functional, cell-based. Conditions: Mus musculus. Summed up: (§3)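 P388/S and P388/ADR murine leukemia cells are maintained by weekly intraperitoneal passage in female CDF1 mice. For the assay they are seeded at 10^5 cells/mL in RPMI-1640 with 10% FCS, 20 μM β-mercaptoethanol and 100 μg/mL kanamycin. Vinblastine is given with or without modulator (0–5.0 μM; DMSO final 0.25%) for 48 h. Growth is read by MTT and vinblastine IC50 is reported.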

For experiment [8], the system named is P388/ADR. The experiment in a line: Evaluation of inhibitory activity against multidrug resistant P388 cells (P388/ADR) cells. It is filed as functional, cell-based, Mus musculus. To be noted: Mus musculus, P388/ADR. Summed up: as §3
The test system of experiment [9] is P388/S. Put plainly: Evaluation of inhibitory activity and cisplatin against drug sensitive P388 cells (P388/S) cells. It is filed as functional, cell-based, Mus musculus. Conditions: Mus musculus, P388/S. An outline of the steps:
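P388/S or P388/ADR cells at 10^5 cells/mL in RPMI-1640/10% FCS medium. They receive graded adriamycin, mitomycin C or cisplatin, alone or together with 2.5 μM modulator, for 48 h (DMSO final 0.25%). Growth is read by MTT and the antitumor-drug IC50 is reported.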

In experiment [10] the test system is P388/ADR. Put plainly: Evaluation of inhibitory activity and adriamycin against multidrug resistant P388 cells (P388/ADR) cells. Conditions: Mus musculus.
Experiment [11] concerns Mus musculus. Put plainly: Evaluation of Survival of mice upon oral administration on days 1-4 and 6-8 at a concentration of 40 mg/kg. It is filed as functional. An outline of the steps: as §2
For experiment [12], the system named is Mus musculus. The experiment in a line: Evaluation of ILS percentage of mice upon oral administration on days 1-4 and 6-8 at a concentration of 40 mg/kg. It is filed as functional. An outline of the steps: as §2

For `CSC1=NC(=O)N(Cc2cccc(Cl)c2)CCN1Cc1cccc(Cl)c1`, the Relative uptake with P388/ADR [1] was determined as 6.75; in the experiment on P388/S [2], 1.16.
On to `S=C1NC(=S)N(Cc2ccc(Cl)cc2)CCN1Cc1ccc(Cl)cc1`, for which the Relative uptake in the experiment on P388/ADR [1] is on record as 6; with P388/S [2] it was 1.48.
Consider `COc1ccc(CCN(C)CCCC(C#N)(c2ccc(OC)c(OC)c2)C(C)C)cc1OC` (stereo not given) [VERAPAMIL], for which the Relative uptake was 5.7 in the experiment with P388/ADR [1] and 1.02 with P388/S [2].
The matching figures for `O=C1NC(=S)N(Cc2ccc(Cl)cc2)CCN1Cc1ccc(Cl)cc1`: 5.35 and 1.3.
`CC[C@]1(O)C[C@@H]2CN(CCc3c([nH]c4ccccc34)[C@@](C(=O)OC)(c3cc4c(cc3OC)N(C)[C@H]3[C@@](O)(C(=O)OC)[C@H](OC(C)=O)[C@]5(CC)C=CCN6CC[C@]43[C@@H]65)C2)C1` [VINBLASTINE]: the Survival days in the experiment on Mus musculus [3] and in the experiment with Mus musculus [6] was 15.5 throughout. In addition, the increase in life span (ILS) at 0.2 mg/kg stood at 14.6% in the experiment with Mus musculus [4] and 89% in the experiment on Mus musculus [5].
For the molecule `O=C1NC(=O)N(Cc2ccc(Cl)cc2)CCCN1Cc1ccc(Cl)cc1`, the Relative uptake was determined as 2.86 in the experiment on P388/ADR [1] and 1.17 in the experiment on P388/S [2].
As for `S=C1NC(=S)N(Cc2cccc(Cl)c2)CCN1Cc1cccc(Cl)c1`, the Relative uptake in the experiment with P388/ADR [1] is recorded as 5.34; in the experiment with P388/S [2], 1.34.
For the molecule `CSC1=NC(=O)N(Cc2ccccc2)CCN1Cc1ccccc1`, the Relative uptake in the experiment with P388/ADR [1] was 2.13; in the experiment with P388/S [2] it was 1.37.
Take `CSC1=NC(=S)N(Cc2ccccc2)CCN1Cc1ccccc1`: the Relative uptake is listed as 3.44 in the experiment with P388/ADR [1] and 1.19 in the experiment on P388/S [2].
As for `O=C1NC(=O)N(Cc2cccc(Cl)c2)CCCN1Cc1cccc(Cl)c1`, the values for the Relative uptake with P388/ADR [1] and with P388/S [2] were 2.62 and 1.12, respectively.
The like results for `COc1ccc(CN2CCN(Cc3ccc(OC)c(OC)c3)C(=S)NC2=S)cc1OC` were, in that order, 5.26 and 1.21.
The matching figures for `Clc1ccc(CNCCNCc2ccc(Cl)cc2)cc1`: 2.62 and 1.04.
With `O=C1NC(=S)N(Cc2ccccc2)CCN1Cc1ccccc1`, the Relative uptake is given as 2.11 in the experiment with P388/ADR [1] and 1.2 in the experiment on P388/S [2].
For the molecule `COc1cccc2c1C(=O)c1c(O)c3c(c(O)c1C2=O)C[C@@](O)(C(=O)CO)C[C@@H]3O[C@H]1C[C@H](N)[C@H](O)[C@H](C)O1` [DOXORUBICIN], the figures for the IC50 in the experiment on P388/S [7] and in the experiment with P388/ADR [8] were 0.019 µM and 0.36 µM, respectively.
On to `COc1ccc(CN2CCN(Cc3ccc(OC)c(OC)c3)C(SC)=NC2=O)cc1OC`, for which the values for the Relative uptake in the experiment on P388/ADR [1] and in the experiment on P388/S [2] were 1.14 and 1.04, respectively.
`COc1cccc2c1C(=O)c1c(O)c3c(c(O)c1C2=O)C[C@@](O)(C(=O)CO)C[C@@H]3OC1C[C@H](N)[C@H](O)[C@H](C)O1.CSC1=NC(=O)N(Cc2ccc(Cl)cc2)CCN1Cc1ccc(Cl)cc1` (stereo not given in full): the half-inhibitory concentration (IC50) in the experiment with P388/S [9] is 0.013 µM; in the experiment on P388/ADR [10], 0.09 µM.
`O=C1NC(=O)N(Cc2ccccc2)CCCN1Cc1ccccc1`: the figures for the Relative uptake in the experiment on P388/ADR [1] and in the experiment on P388/S [2] were 1.78 and 0.93, respectively.
As to `CSC1=NC(=O)N(Cc2ccc(Cl)cc2)CCN1Cc1ccc(Cl)cc1`, in the experiment on Mus musculus [11], the Survival days worked out at 10. Further, the Relative uptake in the experiment on P388/ADR [1] stood at 6.87; with P388/S [2], 1.28. In the experiment with Mus musculus [12], this molecule yielded an ILS at 40 mg/kg of 4.2%.
Regarding `COc1ccc(CN2CCN(Cc3ccc(OC)c(OC)c3)C(=O)NC2=O)cc1OC`, the Relative uptake in the experiment on P388/ADR [1] is 1.16; in the experiment with P388/S [2] it was 0.93.
The like results for `COc1ccc(CN2CCCN(Cc3ccc(OC)c(OC)c3)C(=O)NC2=O)cc1OC` were, in that order, 1.11 and 1.06.
For the molecule `COC12[C@H](COC(N)=O)C3=C(C(=O)C(C)=C(N)C3=O)N1C[C@@H]1N[C@@H]12.CSC1=NC(=O)N(Cc2ccc(Cl)cc2)CCN1Cc1ccc(Cl)cc1`, the IC50 in the experiment on P388/S [9] turned out to be 0.044 µM; in the experiment on P388/ADR [10] it was 0.264 µM.
On to `S=C1NC(=S)N(Cc2ccccc2)CCN1Cc1ccccc1`, for which the Relative uptake in the experiment with P388/ADR [1] was found to be 4.16; in the experiment on P388/S [2], 1.26.
The matching figures for `COc1ccc(CN2CCN(Cc3ccc(OC)c(OC)c3)C(=S)NC2=O)cc1OC`: 2.36 and 1.14.
The like results for `O=C1NC(=O)N(Cc2ccccc2)CCN1Cc1ccccc1` were, in that order, 1.41 and 1.09.
`O=C1NC(=O)N(Cc2cccc(Cl)c2)CCN1Cc1cccc(Cl)c1`: the figures for the Relative uptake in the experiment with P388/ADR [1] and in the experiment with P388/S [2] were 1.05 and 1.2, respectively.
The like results for `O=C1NC(=S)N(Cc2cccc(Cl)c2)CCN1Cc1cccc(Cl)c1` were, in that order, 6.14 and 1.26.
Consider `O=C1NC(=O)N(Cc2ccc(Cl)cc2)CCN1Cc1ccc(Cl)cc1`, for which the Relative uptake is recorded as 3.44 with P388/ADR [1] and 1.22 with P388/S [2].
Take `CO[C@@]12[C@H](COC(N)=O)C3=C(C(=O)C(C)=C(N)C3=O)N1C[C@@H]1N[C@@H]12` [MITOMYCIN]: the IC50 came out at 0.048 µM with P388/S [7] and 0.535 µM in the experiment on P388/ADR [8].

A word on the ILS: it is the gain in survival time of treated over control animals, in per cent. Higher therefore signals a large benefit in survival. As usually defined, the IC50 is the concentration at which inhibition is half-maximal. Lower therefore signals greater potency in that assay.

The record behind these values is ChEMBL document CHEMBL1128222, “Novel inhibitors for multidrug resistance: 1,3,5-triazacycloheptanes” (J Med Chem, 1995).
